Experimental data from different studies.
Target: Cyclin-dependent kinase 3 (CDK3, Homo sapiens, UniProt Q00526)

Structure (SMILES)	assay	conditions	remaining binding [%]
O=C(c1ccc(Nc2nccc(-c3cc4ccccc4s3)n2)cc1)N1CCC(N2CCCC2)CC1	binding, competition with immobilised ligand	1 µM	98
CCC(=O)N[C@H]1CC[C@@H](C(=O)N(C)c2ccc(-c3nc4ccccc4o3)cc2)C1	cell-free assay, competition with immobilised ligand	1 µM	98
CC1CCCN1c1nccc(-c2cnn3ncccc23)n1 (stereo not drawn)	binding	1 µM	100
O=C(Nc1c[nH]nc1C(=O)NC1CCNCC1)c1cc(F)cc(F)c1	binding, competition with immobilised ligand	1 µM	91
Cc1cnn2ncc(-c3ccnc(N(C)C)n3)c2c1	binding	1 µM	86
C[C@@H](c1cccc(C#N)c1)n1cc(Cl)cc(C(N)=O)c1=N	cell-free assay, competition with immobilised ligand	1 µM	100
CN(c1nccc(-c2cnn3ncccc23)n1)C1CC1	binding	1 µM	100
CCCOc1ccc([C@H]2[C@H](C(=O)O)[C@@H](c3ccc4c(c3)OCO4)CN2CC(=O)Nc2c(CC)cccc2CC)cc1	cell-free assay, competition with immobilised ligand	1 µM	95
CN(C)c1nccc(-c2cnn3ncccc23)n1	binding	1 µM	78
COc1cnc(Nc2cccc(S(N)(=O)=O)c2)nc1N1CCN(c2ccccc2)CC1	binding, competition with immobilised ligand	1 µM	100
C[C@@H]1CN(c2ccc3ncc(-c4ccc5[nH]nc(C6CC6)c5c4)n3n2)C[C@H](C)O1	binding, competition with immobilised ligand	50 nM	100
COc1ncc2cc3ccccc3nc2c1C#N	cell-free assay, competition with immobilised ligand	5 µM	100
CNC(=O)[C@@H]1CC[C@@H](n2c(-c3ccc4cnccc4c3)nc3ccc(C(=O)NCc4cccc(C(N)=O)c4)cc32)C1	binding, competition with immobilised ligand	1 µM	89
CCS(=O)(=O)c1cc2cc(C[C@](O)(CC(C)(C)c3ccc(F)cc3C(N)=O)C(F)(F)F)[nH]c2cn1	cell-free assay, competition with immobilised ligand	1 µM	100
CC(C)(C)c1ccc(-c2nc(CBr)nn2-c2cccc(O)c2)cc1	cell-free assay, competition with immobilised ligand	10 µM	100
F[C@@H]1CCN(c2nccc(-c3cnn4ncccc34)n2)C1	binding	1 µM	100
CS(=O)(=O)c1cc(C2(NC(=O)c3cncc4c3cnn4-c3ccc(F)cc3)CC2)ccn1	cell-free assay, competition with immobilised ligand	1 µM	81
O=C(NCCCN1CCOCC1)c1ccc(Nc2ncc(Cl)c(-c3ccc(Cl)s3)n2)cc1	binding, competition with immobilised ligand	1 µM	44
CN(C)c1ncc(F)c(-c2cnn3ncccc23)n1	binding	1 µM	82
O=C(c1ccc(Nc2ncc(Cl)c(-c3ccc(Cl)s3)n2)cc1)N1CCC(N2CCCC2)CC1	binding, competition with immobilised ligand	1 µM	47
N#Cc1ccc(Nc2ccc3[nH]c(=O)[nH]c3c2)c(Cl)c1	cell-free assay, competition with immobilised ligand	1 µM	100
